The source of these data is ChEMBL document CHEMBL2396529, “Synthesis and anticancer mechanism investigation of dual Hsp27 and tubulin inhibitors” (J Med Chem, 2013).

The structures appear in SMILES notation. Activity calls are given as the source filed them. The rule behind the calls is not given here.

Sequence of Heat shock protein beta-1 (Homo sapiens) (P04792 whole entry): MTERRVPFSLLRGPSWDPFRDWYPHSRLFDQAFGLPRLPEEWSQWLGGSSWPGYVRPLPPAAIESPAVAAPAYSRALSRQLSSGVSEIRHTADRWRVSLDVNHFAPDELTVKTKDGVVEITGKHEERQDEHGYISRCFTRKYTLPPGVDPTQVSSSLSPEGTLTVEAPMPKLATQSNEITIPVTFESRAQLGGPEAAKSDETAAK

One test concerns the target Heat shock protein beta-1 (Homo sapiens) (UniProt P04792). The test is described as follows: Inhibition of HSP27 (unknown origin) assessed as increase in DTT-induced insulin B chain aggregation at 10 uM incubated for 5 mins prior to DTT-treatment measured after 30 mins by spectrophotometric analysis relative to control.
Details: not given
As to `COc1ccc(C(=O)Nc2ccc(N(C)S(C)(=O)=O)c(OCc3cc(C)ccc3C)c2)cc1`, the inhibition (commonly the change of the read-out against control, counted positive when it falls) stood at 30%.

For the compound `Cc1ccc(C)c(COc2cc(NC(=O)c3ccc(I)cc3)ccc2N(C)S(C)(=O)=O)c1`, the inhibition worked out at 28%.

With `CS(=O)(=O)Nc1ccc([N+](=O)[O-])cc1Oc1ccccc1` [NIMESULIDE], the inhibition entry is “inactive”.

A further test shares this target. The experiment in a line: Inhibition of HSP27 (unknown origin) assessed as increase in DTT-induced insulin B chain aggregation at 5 uM incubated for 5 mins prior to DTT-treatment measured after 30 mins by spectrophotometric analysis relative to control.
Details: not given
`Cc1ccc(C)c(COc2cc(NC(=O)C3CCCCC3)ccc2N(C)S(C)(=O)=O)c1`: the inhibition is 29%.

In another test the test system is SK-BR-3. The experiment in a line: Antiproliferative activity against human SKBR3 cells after 48 hrs by MTT assay. The format is functional, cell-based. The settings on record: SK-BR-3, 48 h. An outline of the steps:
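MTT assay on SKBR-3 cells (RPMI 1640, 10% heat-inactivated FBS, 37 °C, 5% CO2), seeded 24 h before dosing, then exposed 48 h to a concentration series in DMSO (final ≤0.1%) with vehicle-matched controls. Afterwards 0.5 mg/mL MTT for 2 h, formazan dissolved in DMSO, A570 read, six replicates. IC50 from nonlinear regression.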
Regarding `COc1ccc(OC)c(COc2cc(NC(=O)c3ccc(OC)c(OC)c3)ccc2N(C)S(=O)(=O)C(F)(F)F)c1`, the IC50 (as a rule, the midpoint of a concentration-inhibition curve) came out at 0.55 µM.

As for `COc1ccc(OC)c(COc2cc(NC(=O)c3ccc4ccccc4c3)ccc2N(C)S(=O)(=O)C(F)(F)F)c1`, the half-maximal inhibitory concentration (IC50) worked out at 0.2 µM.

In the case of `Cc1ccc(C(F)(F)F)cc1COc1cc(NC(=O)c2ccc(Br)cc2)ccc1N(C)S(C)(=O)=O`, the IC50 was found to be 9.49 µM. Compared with the last compound, the IC50 is about 47-fold higher.

`COc1ccc(OC)c(COc2cc(NC(=O)c3ccc(Br)cc3)ccc2NS(C)(=O)=O)c1`: half-maximal inhibition (IC50) required 0.00958 µM.

On to `Cc1ccc(C)c(COc2cc(NC(=O)c3ccc4ccccc4c3)ccc2N(C)S(=O)(=O)C(F)(F)F)c1`, for which 41.4 µM corresponded to half-maximal inhibition (IC50).

In turn, `COc1ccc(C(=O)Nc2ccc(N(C)S(C)(=O)=O)c(OCc3cc(Cl)ccc3Cl)c2)cc1` yielded an IC50 of 0.49 µM.

On to `Cc1ccc(C(F)(F)F)cc1COc1cc(NC(=O)c2ccc3ccccc3c2)ccc1N(C)S(C)(=O)=O`, for which the midpoint of inhibition, the IC50, lay at 18.4 µM.

On to `CCCCCCOc1cc(NC(=O)c2ccc3c(c2)OCO3)ccc1N(C)S(C)(=O)=O`, for which the IC50 was 28.8 µM.

For the compound `COc1ccc(C(=O)Nc2ccc(N(C)S(=O)(=O)C(F)(F)F)c(OCc3cc(C)ccc3C)c2)cc1OC`, the midpoint of inhibition, the IC50, lay at 39.3 µM.

For the compound `CN(c1ccc(NC(=O)c2ccc(Br)cc2)cc1OCc1cc(Cl)ccc1Cl)S(C)(=O)=O`, half-maximal inhibition (IC50) required 2.29 µM.

With `COc1ccc(OC)c(COc2cc(NC(=O)c3ccc4ccccc4c3)ccc2NS(C)(=O)=O)c1`, the midpoint of inhibition, the IC50, lay at 0.0133 µM.

Compound `COc1ccc(OC)c(COc2cc(NC(=O)c3ccc4c(c3)OCO4)ccc2N(C)S(=O)(=O)C(F)(F)F)c1` registered an IC50 of 0.71 µM.

For `CCCCCCOc1cc(NC(=O)c2ccc(I)cc2)ccc1N(C)S(C)(=O)=O`, half-maximal inhibition (IC50) was put at 12.7 µM. Compared with the last compound, the IC50 is about 18-fold higher.

`Cc1ccc(C)c(COc2cc(NC(=O)c3ccc4c(c3)OCO4)ccc2N(C)S(=O)(=O)C(F)(F)F)c1`: 21.8 µM corresponded to half-maximal inhibition (IC50).

`CCCCCCOc1cc(NC(=O)c2ccc(Br)cc2)ccc1N(C)S(C)(=O)=O` gave an IC50 of 39.9 µM.

`COc1ccc(C(=O)Nc2ccc(NS(C)(=O)=O)c(OCc3cc(OC)ccc3OC)c2)cc1` registered an IC50 of 0.0134 µM.

With `COc1ccc(OC)c(COc2cc(NC(=O)c3ccc(OC)c(OC)c3)ccc2N(C)S(C)(=O)=O)c1`, the IC50 was determined as 0.00261 µM.

Compound `Cc1ccc(C)c(COc2cc(NC(=O)c3ccc(Br)cc3)ccc2N(C)S(=O)(=O)C(F)(F)F)c1` registered an IC50 of 36.4 µM.

In the case of `CN(c1ccc(NC(=O)c2ccc(I)cc2)cc1OCc1cc(Cl)ccc1Cl)S(C)(=O)=O`, 0.66 µM corresponded to half-maximal inhibition (IC50).

Compound `COc1ccc(C(=O)Nc2ccc(N(C)S(=O)(=O)C(F)(F)F)c(OCc3cc(OC)ccc3OC)c2)cc1` displayed an IC50 of 0.11 µM.

On to `Cc1ccc(C)c(COc2cc(NC(=O)c3ccc(I)cc3)ccc2N(C)S(=O)(=O)C(F)(F)F)c1`, for which the IC50 stood at 13.5 µM.

`COc1ccc(C(=O)Nc2ccc(N(C)S(C)(=O)=O)c(OCc3cc(C(F)(F)F)ccc3C)c2)cc1` showed an IC50 of 2.03 µM.

As to `COc1ccc(C(=O)Nc2ccc(N(C)S(=O)(=O)C(F)(F)F)c(OCc3cc(C)ccc3C)c2)cc1`, half-maximal inhibition (IC50) was put at 5.32 µM. Against the preceding compound, the IC50 is about 2.6-fold higher.

With `CCCCCCOc1cc(NC(=O)c2ccc(OC)cc2)ccc1N(C)S(C)(=O)=O`, the midpoint of inhibition, the IC50, lay at 20 µM.

`Cc1ccc(C(F)(F)F)cc1COc1cc(NC(=O)c2ccc(I)cc2)ccc1N(C)S(C)(=O)=O` registered an IC50 of 3.5 µM.

Consider `CN(c1ccc(NC(=O)c2ccc3ccccc3c2)cc1OCc1cc(Cl)ccc1Cl)S(C)(=O)=O`, for which inhibition was half-maximal at 2.21 µM (IC50). This IC50 is about 1.6-fold lower than that of the compound before.

`CS(=O)(=O)Nc1ccc([N+](=O)[O-])cc1Oc1ccccc1` [NIMESULIDE]: the IC50 is 100 µM.

With `COc1ccc(OC)c(COc2cc(NC(=O)c3ccc(Br)cc3)ccc2N(C)S(=O)(=O)C(F)(F)F)c1`, inhibition was half-maximal at 0.47 µM (IC50).

`CCCCCCOc1cc(NC(=O)c2ccc(OC)c(OC)c2)ccc1N(C)S(C)(=O)=O`: inhibition was half-maximal at 100 µM (IC50).

In the case of `COc1ccc(OC)c(COc2cc(NC(=O)c3ccc4c(c3)OCO4)ccc2N(C)S(C)(=O)=O)c1`, the IC50 was 0.00752 µM.

As to `COc1ccc(OC)c(COc2cc(NC(=O)c3ccc(OC)c(OC)c3)ccc2NS(C)(=O)=O)c1`, the IC50 came to 0.011 µM. This IC50 and that of the compound before are within 1.5-fold of each other.

With `CCCCCCOc1cc(NC(=O)c2ccc3ccccc3c2)ccc1N(C)S(C)(=O)=O`, half-maximal inhibition (IC50) was put at 64.3 µM.

For `CN(c1ccc(NC(=O)c2ccc3c(c2)OCO3)cc1OCc1cc(Cl)ccc1Cl)S(C)(=O)=O`, inhibition was half-maximal at 2.85 µM (IC50). This IC50 is about 23-fold lower than that of the compound before.

Turning to `COc1ccc(OC)c(COc2cc(NC(=O)c3ccc(Br)cc3)ccc2N(C)S(C)(=O)=O)c1`, half-maximal inhibition (IC50) was put at 0.00351 µM.

For the compound `COc1ccc(OC)c(COc2cc(NC(=O)c3ccc4ccccc4c3)ccc2N(C)S(C)(=O)=O)c1`, the IC50 is 0.0166 µM.

In turn, `COc1ccc(C(=O)Nc2ccc(N(C)S(C)(=O)=O)c(OCc3cc(Cl)ccc3Cl)c2)cc1OC` came in with an IC50 of 3.73 µM.

For the compound `Cc1ccc(C(F)(F)F)cc1COc1cc(NC(=O)c2ccc3c(c2)OCO3)ccc1N(C)S(C)(=O)=O`, the IC50 stood at 14.7 µM.

Regarding `COc1ccc(OC)c(COc2cc(NC(=O)c3ccc(I)cc3)ccc2NS(C)(=O)=O)c1`, it took 0.0118 µM to reach half-maximal inhibition (IC50).

`COc1ccc(OC)c(COc2cc(NC(=O)c3ccc(I)cc3)ccc2N(C)S(=O)(=O)C(F)(F)F)c1` yielded an IC50 of 0.51 µM.

`COc1ccc(OC)c(COc2cc(NC(=O)c3ccc4c(c3)OCO4)ccc2NS(C)(=O)=O)c1` registered an IC50 of 0.0353 µM.

Consider `COc1ccc(C(=O)Nc2ccc(N(C)S(C)(=O)=O)c(OCc3cc(C(F)(F)F)ccc3C)c2)cc1OC`, for which the IC50 stood at 16.9 µM.

The species entered for a further test is Bos taurus. The settings on record: 100 uM.
For the compound `CS(=O)(=O)Nc1ccc([N+](=O)[O-])cc1Oc1ccccc1` [NIMESULIDE], the inhibition is 14%.
